Experimental data reported in ChEMBL document CHEMBL4480360, “Design and characterization of a heterocyclic electrophilic fragment library for the discovery of cysteine-targeted covalent inhibitors” (Medchemcomm, 2019).

What was measured:
Type in all cases: physicochemical
[1] = Glutathione reactivity assessed as thiol reactivity rate constant at 250 uM up to 72 hrs by HPLC-MS or NMR analysis; design: unit not given beside the values
Procedure, shortened: (§1)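 Fragment 250 µM mixed with 5 mM glutathione in PBS pH 7.4 containing 5% acetonitrile, with 100 µM indoprofen as internal standard. For fragments not detectable at 250 µM, levels were reversed (5 mM fragment, 250 µM GSH). Internal-standard-corrected AUCs were fitted by OLS linear regression. k_GSH = k_eff − k_deg, and t1/2 = ln2/k_GSH.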

[2] = Stability of the compound assessed as half life for degradation
[3] = Glutathione reactivity assessed as half life at 250 uM up to 72 hrs by HPLC-MS or NMR analysis; details: gsh; procedure, shortened: as §1

| K [1] | half-life [2] [h] | t1/2 [3] [h] | SMILES |
| --- | --- | --- | --- |
| 0.0144 | > 1 | 48 | C#CCn1ccnc1 |
| 6.0573 | > 1 |  | Ic1ncco1 |
| 0.7872 | > 1 | 0.9 | Ic1nccs1 |
| 0.011 | > 1 | 63 | Brc1cncs1 |
| 0.116 | > 1 | 6 | Ic1ncc[nH]1 |

| SMILES | K [1] | half-life [2] [h] | t1/2 [3] [h] |
| --- | --- | --- | --- |
| N#Cc1cccnc1 | 0.0176 | > 1 | 41 |
| N#Cc1ccncc1 [ISONICOTINONITRILE] | 0.8837 | > 1 | 0.8 |
| N#Cc1cnccn1 | 0.0314 | > 1 | 22.5 |
